{"data": "Measured values from different studies", "target": "Protein kinase C alpha type (PRKCA, Homo sapiens, UniProt P17252)"}
{"Structure (SMILES)": "CS(=O)(=O)Nc1cccc(-c2csc(NC(=O)CSc3nc4nccnc4c(=O)n3CCc3ccccc3)n2)c1", "assay": "enzyme activity, inhibitor", "conditions": "10 µM", "quantity": "inhibition", "result": "1%"}
{"Structure (SMILES)": "Cc1[nH]c(/C=C2\\C(=O)Nc3ccc(F)cc32)c(C)c1C(=O)N[C@H]1CCN(C(=O)N(C)C)C1", "assay": "enzyme activity, inhibitor", "conditions": "0.1 µM", "quantity": "remaining activity", "result": "108%"}
{"Structure (SMILES)": "CCN(CC)c1ccc(C2=NNC(=O)CC2C)cc1[N+](=O)[O-] (stereo not shown)", "assay": "enzyme activity, inhibitor", "conditions": "10 µM", "quantity": "remaining activity", "result": "21%"}
{"Structure (SMILES)": "FC(F)(F)Oc1cccc(-c2cnc3ccc(-c4ccncc4)nn23)c1", "assay": "enzyme activity, inhibitor, radiometric", "conditions": "5 µM", "quantity": "activity vs control", "result": "91%"}
{"Structure (SMILES)": "Oc1cccc(-c2nc(N3CCOCC3)c3oc4ncccc4c3n2)c1", "assay": "enzyme activity, inhibitor", "conditions": "10 µM", "quantity": "remaining activity", "result": "93%"}
{"Structure (SMILES)": "Cc1ccc(-n2nc(C(C)(C)C)cc2NC(=O)Nc2ccc(OCCN3CCOCC3)c3ccccc23)cc1", "assay": "enzyme activity, inhibitor", "conditions": "10 µM", "quantity": "inhibition", "result": "9%"}
{"Structure (SMILES)": "CCN(CC)CCNC(=O)c1c(C)[nH]c(/C=C2\\C(=O)Nc3ccc(F)cc32)c1C", "assay": "enzyme activity, inhibitor", "conditions": "10 µM", "quantity": "inhibition", "result": "11%"}
{"Structure (SMILES)": "O=C1Nc2ccc(Cl)cc2C1=Cc1cc(Cl)c(O)c(Cl)c1", "assay": "cell-free assay", "conditions": "0.5 µM", "quantity": "remaining signal", "result": "105%"}
{"Structure (SMILES)": "CC(C)(C)c1nc(-c2cccc(NS(=O)(=O)c3c(F)cccc3F)c2F)c(-c2ccnc(N)n2)s1", "assay": "enzyme activity, inhibitor, radiometric", "conditions": "1 µM", "quantity": "remaining activity", "result": "100%"}
{"Structure (SMILES)": "CCCOc1ccc(OC)c(F)c1C(=O)c1ccc(C(=O)N[C@@H]2CNC[C@H]2NC(=O)c2ccc3[nH]ncc3c2)cc1", "assay": "enzyme activity, inhibitor", "conditions": "10 µM", "quantity": "remaining activity", "result": "92%"}
{"Structure (SMILES)": "CCCS(=O)(=O)Nc1ccc(F)c(C(=O)c2c[nH]c3ncc(-c4ccc(Cl)cc4)cc23)c1F", "assay": "enzyme activity, inhibitor", "conditions": "1 µM", "quantity": "inhibition", "result": "< 10%"}
{"Structure (SMILES)": "Cc1ccc(NC(=O)c2ccc(C)c(C(F)(F)F)c2)cc1C#Cc1nn(C2CCC(O)CC2)c2ncnc(N)c12 (stereo not shown)", "assay": "cell-free assay", "conditions": "10 µM", "quantity": "remaining signal", "result": "110%"}
{"Structure (SMILES)": "COc1cc(/C=C/C(=O)CC(=O)/C=C/c2ccc(O)c(OC)c2)ccc1O", "assay": "enzyme activity, inhibitor", "conditions": "1 µM", "quantity": "activity vs control", "result": "106%"}
{"Structure (SMILES)": "COc1cc(Cl)c(C(=O)N[C@@H](CN[C@H]2CC[C@@H](N)CC2)Cc2ccc(C#N)cc2)cc1-c1ccc(CN[C@H](C)c2ccc(C)cc2)o1", "assay": "enzyme activity, inhibitor", "conditions": "1 µM", "quantity": "remaining activity", "result": "97%"}
{"Structure (SMILES)": "FC(F)c1nc2ccccc2n1-c1nc(N2CCOCC2)nc(N2CCOCC2)n1", "assay": "enzyme activity, inhibitor", "conditions": "10 µM", "quantity": "remaining activity", "result": "86%"}
{"Structure (SMILES)": "N#CCCc1ccc2c(c1)-c1[nH]c3ccc([N+](=O)[O-])cc3c1CC(=O)N2", "assay": "cell-free assay", "conditions": "0.5 µM", "quantity": "remaining signal", "result": "80.9%"}
{"Structure (SMILES)": "CC/C(=N\\NC(=O)NCc1cccc(O)c1)c1ccc(O)c(C)c1O", "assay": "enzyme activity, inhibitor", "conditions": "0.1 µM", "quantity": "inhibition", "result": "2.6%"}
{"Structure (SMILES)": "COc1cc2ncnc(Nc3ccc(Oc4ccccc4)cc3C)c2cc1OC", "assay": "enzyme activity, inhibitor", "conditions": "1 µM", "quantity": "inhibition", "result": "6%"}
{"Structure (SMILES)": "O=C1NC(=O)c2cc(Nc3ccc(F)cc3)c(Nc3ccc(F)cc3)cc21", "assay": "cell-free assay", "conditions": "0.5 µM", "quantity": "remaining signal", "result": "99.3%"}
{"Structure (SMILES)": "COc1cc(Nc2cnc(C#N)c(O[C@H](C)CN(C)C)n2)ncc1-c1cnn(C)c1", "assay": "enzyme activity, inhibitor, radiometric", "conditions": "1 µM", "quantity": "remaining activity", "result": "115%"}
{"Structure (SMILES)": "Cc1sc(C(=O)NC2COC2)cc1-n1cc(NC(=O)Nc2c(F)cccc2Cl)cn1", "assay": "enzyme activity, inhibitor", "conditions": "10 µM", "quantity": "remaining activity", "result": "95.9%"}
{"Structure (SMILES)": "CCN(CC)CCNC(=O)c1c(C)[nH]c(/C=C2\\C(=O)Nc3ccc(F)cc32)c1C", "assay": "enzyme activity, inhibitor", "conditions": "1 µM", "quantity": "remaining activity", "result": "102%"}
